Results: ChEMBL document CHEMBL1143671, “Antibacterial nicotinamide adenine dinucleotide synthetase inhibitors: amide- and ether-linked tethered dimers with alpha-amino acid end groups” (J Med Chem, 2007)
≈ marks a conversion by molar mass, not a printed value. Calls of active or inactive are those of the source. The calls are words filed in the database; no cut-off is given here.

Tests used:
Bacillus subtilis [1] = test: Antibacterial activity against Bacillus subtilis ATCC 14289; format: functional
Outline: (§1)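 Broth tube dilution MIC. Bacteria subcultured from stock onto agar and grown overnight at 37 ± 2 °C in ambient air. Overnight cultures went into broth adjusted to about 5 × 10⁸ CFU/mL. Inhibitor started at 50 µg/mL with doubling dilutions over 10 tubes in duplicate. Each tube received 0.01 mL of challenge broth.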

Staphylococcus aureus [2] = test: Antibacterial activity against methicillin-resistant Staphylococcus aureus ATCC 33591; format: functional
Outline: as §1, with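 “MIC, performed by a contract lab.” for “MIC.”, “Bacteria were” for “Bacteria”, “in” for “with”, “dilutions,” for “dilutions over”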

[3] = Inhibition of Bacillus subtilis NAD synthetase by fluorescence based assay
Outline: (§2)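 B. subtilis NAD synthetase, overexpressed and purified, 2.0 µg/mL. Coupled to yeast ADH (40 µg/mL) with 1% EtOH at pH 8.5: 58.5 mM HEPPS, 18.5 mM NH4Cl, 19.5 mM KCl, 9.75 mM MgCl2, 0.1 mM NaAD, 2.5% DMSO. No BOG; 0–0.01% Triton X-100. Started with 0.2 mM ATP. NADH read by fluorescence. Triplicate points; IC50 averaged over two experiments.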

Staphylococcus aureus [4] = test: Antibacterial activity against Staphylococcus aureus ATCC 29213; format: functional; outline: as §1
[5] = Inhibition of yeast alcohol dehydrogenase by fluorescence based assay; set-up: species or system Saccharomyces cerevisiae
Outline: (§3)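 Yeast ADH 2.5 µg/mL in 60 mM HEPPS pH 8.5 with 0.5 mM NH4Cl, 20 mM KCl, 10 mM MgCl2, 60 mM ethanol, 2.5% DMSO and 0–0.01% Triton X-100. Started with 0.75 mM β-NAD and stopped with 1.2 M guanidine·HCl after 2 min. NADH fluorescence read at 355 nm excitation / 460 nm emission, pre-NAD blank subtracted. Triplicate points; IC50 averaged over two experiments.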

[6] = (§4) Inhibition of yeast alcohol dehydrogenase in presence of 0.001% Triton X-100 by fluorescence based assay; set-up: species or system Saccharomyces cerevisiae; outline: as §3
[7] = (§5) Inhibition of Bacillus subtilis NAD synthetase in presence of 0.001% Triton X-100 by fluorescence based assay; outline: as §2
[8] = (§6) Inhibition of yeast alcohol dehydrogenase in presence of 0.01% Triton X-100 by fluorescence based assay; set-up: species or system Saccharomyces cerevisiae; outline: as §3
[9] = (§7) Inhibition of Bacillus subtilis NAD synthetase in presence of 0.01% Triton X-100 by fluorescence based assay; outline: as §2
Pseudomonas aeruginosa = test: Antibacterial activity against Pseudomonas aeruginosa ATCC 27853; format: functional; outline: as §1
Saccharomyces cerevisiae [10] = test: as §4; outline: as §3
Bacillus subtilis [11] = test: as §5; outline: as §2
Saccharomyces cerevisiae [12] = test: as §6; outline: as §3
Bacillus subtilis [13] = test: as §7; outline: as §2

N=C(N)N[C@H](COCCCCCCCCOc1ccc(OCc2ccccc2)cc1)c1ccccc1
MIC (Bacillus subtilis [1]): 3.13 µM (≈ 1.53 µg/mL)
MIC (Staphylococcus aureus [2]): 0.78 µM (≈ 0.382 µg/mL)
IC50 [3]: 11 µM

C[C@H]1c2cccc(O)c2C(=O)C2=C(O)[C@]3(O)C(=O)C(C(N)=O)=C(O)[C@@H](N(C)C)[C@@H]3[C@@H](O)[C@@H]21 [DOXYCYCLINE]
MIC (Bacillus subtilis [1]): 1.56 µM (≈ 0.693 µg/mL)
MIC (Staphylococcus aureus [2]): > 30 µM
MIC (Staphylococcus aureus [4]): 1.56 µM (≈ 0.693 µg/mL)

C[N+](C)(C)[C@@H](Cc1ccccc1)C(=O)OCCCCCCCCOc1ccc(OCc2ccccc2)cc1
IC50 [5]: 27 µM
IC50 [6]: 69 µM
MIC (Bacillus subtilis [1]): 0.78 µM
IC50 [7]: 16.5 µM
MIC (Staphylococcus aureus [2]): 0.78 µM
IC50 [8]: 266 µM
MIC (Staphylococcus aureus [4]): 0.78 µM
IC50 [9]: 37 µM
IC50 [3]: 22 µM
MIC (Pseudomonas aeruginosa): > 50 µM

N=C(N)N[C@@H](Cc1ccccc1)C(=O)NCCCCCCCCOc1ccc(OCc2ccccc2)cc1
MIC (Bacillus subtilis [1]): 3.13 µM (≈ 1.62 µg/mL)
MIC (Staphylococcus aureus [2]): 1.56 µM (≈ 0.806 µg/mL)
IC50 [3]: 12 µM

COc1cccc(OC)c1C(=O)N[C@@H]1C(=O)N2[C@@H]1SC(C)(C)[C@@H]2C(=O)O [METHICILLIN]
MIC (Staphylococcus aureus [2]): 32 µM (≈ 12.2 µg/mL)
MIC (Staphylococcus aureus [4]): 1 µM (≈ 0.38 µg/mL)

CC1(C)S[C@@H]2[C@H](NC(=O)[C@H](N)c3ccccc3)C(=O)N2[C@H]1C(=O)O [AMPICILLIN]
MIC (Bacillus subtilis [1]): 0.2 µM (≈ 0.0699 µg/mL)
MIC (Staphylococcus aureus [2]): > 50 µM

C[N+](C)(C)[C@H](C(=O)NCCCCCCCCOc1ccc(OCc2ccccc2)cc1)c1ccccc1
MIC (Bacillus subtilis [1]): 1.56 µM
MIC (Staphylococcus aureus [2]): 1.56 µM
IC50 [3]: 45 µM

Clc1ccccc1C(c1ccccc1)(c1ccccc1)n1ccnc1 [CLOTRIMAZOLE]
IC50 [5]: 96.5 µM
Activity (Saccharomyces cerevisiae [10]): inactive
Activity (Bacillus subtilis [11]): inactive
Activity (Saccharomyces cerevisiae [12]): inactive
Activity (Bacillus subtilis [13]): inactive
IC50 [3]: > 1500 µM

C[N+](C)(C)[C@H](COCCCCCCCCOc1ccc(OCc2ccccc2)cc1)c1ccccc1
MIC (Bacillus subtilis [1]): 0.78 µM
MIC (Staphylococcus aureus [2]): 3.13 µM
IC50 [3]: 38 µM

N=C(N)N[C@H](C(=O)NCCCCCCCCOc1ccc(OCc2ccccc2)cc1)c1ccccc1
MIC (Bacillus subtilis [1]): 1.56 µM (≈ 0.784 µg/mL)
MIC (Staphylococcus aureus [2]): 1.56 µM (≈ 0.784 µg/mL)
IC50 [3]: 19 µM

C[N+](C)(C)c1ccc(CC(=O)OCCCCCCCCOc2ccc(OCc3ccccc3)cc2)cc1
MIC (Bacillus subtilis [1]): 2 µM
MIC (Staphylococcus aureus [2]): 6.2 µM
MIC (Staphylococcus aureus [4]): 9.4 µM
IC50 [3]: 41 µM
MIC (Pseudomonas aeruginosa): > 50 µM

N=C(N)N[C@H](COCCCCCCCCOc1ccc(OCc2ccccc2)cc1)Cc1ccccc1
MIC (Bacillus subtilis [1]): 3.13 µM (≈ 1.58 µg/mL)
MIC (Staphylococcus aureus [2]): 0.78 µM (≈ 0.393 µg/mL)
IC50 [3]: 11 µM

C[N+](C)(C)[C@@H](Cc1ccccc1)C(=O)NCCCCCCCCOc1ccc(OCc2ccccc2)cc1
IC50 [5]: > 1500 µM
IC50 [6]: > 1500 µM
MIC (Bacillus subtilis [1]): 0.39 µM
IC50 [7]: 27.8 µM
MIC (Staphylococcus aureus [2]): 0.78 µM
IC50 [8]: > 1500 µM
MIC (Staphylococcus aureus [4]): 0.78 µM
IC50 [9]: 104 µM
IC50 [3]: 40 µM
MIC (Pseudomonas aeruginosa): > 50 µM

C[N+](C)(C)[C@@H](Cc1ccc(O)cc1)C(=O)OCCCCCCCCOc1ccc(OCc2ccccc2)cc1
MIC (Bacillus subtilis [1]): 1.56 µM
MIC (Staphylococcus aureus [2]): 3.13 µM
IC50 [3]: 53 µM

C[N+](C)(C)[C@@H](Cc1c[nH]c2ccccc12)C(=O)OCCCCCCCCOc1ccc(OCc2ccccc2)cc1
IC50 [3]: 19 µM

O=C(O)c1cn(C2CC2)c2cc(N3CCNCC3)c(F)cc2c1=O [CIPROFLOXACIN]
MIC (Bacillus subtilis [1]): 0.5 µM (≈ 0.166 µg/mL)
MIC (Staphylococcus aureus [2]): 0.5 µM (≈ 0.166 µg/mL)

CO[C@H]1/C=C/O[C@@]2(C)Oc3c(C)c(O)c4c(O)c(c(/C=N/N5CCN(C)CC5)c(O)c4c3C2=O)NC(=O)/C(C)=C\C=C\[C@H](C)[C@H](O)[C@@H](C)[C@@H](O)[C@@H](C)[C@H](OC(C)=O)[C@@H]1C [RIFAMPIN]
MIC (Bacillus subtilis [1]): 1.5 µM (≈ 1.23 µg/mL)

C[N+](C)(C)[C@H](COCCCCCCCCOc1ccc(OCc2ccccc2)cc1)Cc1ccccc1
MIC (Bacillus subtilis [1]): 0.39 µM
MIC (Staphylococcus aureus [2]): 1.56 µM
MIC (Staphylococcus aureus [4]): 0.78 µM
IC50 [3]: 21 µM
MIC (Pseudomonas aeruginosa): > 50 µM
